HIV Env fusion – blocks HIV Env-driven cell-cell fusion; HeLa-JRFL Env/CEM21 cell fusion, luciferase; inhibition, % at 12.3 µM; 1.1% of 360,000 active; AID 651610;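 active = mean replicate inhibition score of at least 50 and every replicate individually at or above 50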;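 also: 0% = plate neutral controls and 100% = maraviroc near 300 nM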
rRNA inh HTS – selective bacterial rRNA inhibition in E. coli. E. coli WT GFP vs humanized-ribosome RFP mutants, fluorescence, 24 h; active compounds read low; DMSO median 0, no signal -100. GFP signal change (wild-type ribosome), % (concentration not given with the values). 1.6% of 350,000 active. AID 720706;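 active = significant combined selectivity score with lowered wild-type GFP, culture density cut under 30%, mutant RFP and density less affected; inactive = any of these conditions unmet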
CFTR F508del cor – correctors of CFTR F508del function in bronchial epithelial cells; 0.36% of 350,000 active; AID 720511; CFBE cells, YFP halide quenching; stimulated with forskolin plus potentiator P3; % fluorescence drop versus neutral controls; activity (quench increase), % at 7.58 µM;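 active = mean added fluorescence quench of at least 8% versus neutral control, with both replicates also reaching 8%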;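 also: cells transiently co-express mutant CFTR-F508del with the halide-sensitive YFP; corrector assay measuring rescue of mutant channel to the surface after 24 h compound exposure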
Cneo AK release – causes C. neoformans cell lysis; adenylate kinase release luminescence, 4 h; normalised: neutral wells 0, clomiphene wells 100; AID 651654; lysis activity, % at 15 µM; 0.2% of 360,000 active;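 active = mean lysis activity across replicates of at least 80%, whatever share of replicates individually reach that level; inactive = mean lysis activity below 80%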
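Material – log-phase Cryptococcus neoformans yeast cells · Input – 5 × 10^6 yeast cells/mL · Medium – fresh YPD growth medium · Doses – single compound concentration per well · Timing – static 4 h at 37 °C with compound, 1 h detection · Detection – adenylate kinase release luminescence · Read-out – signal increase indicating cell lysis · Control set – Clomiphene as positive lysis control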
GSIS activator – GLuc luminescence reporter in INS-1E cells, primary screen for activators of glucose-dependent secretion of insulin | activation, % at 16.6 µM | INS-1E GLuc reporter insulin secretion, 2-3 h | 0.61% of 370,000 active;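 active = lowest replicate activation of at least 40%, so every replicate reaches that level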;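 also: 0% = median of neutral control wells and 100% = median of IBMX positive control wells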
miR-122 sensor – miR-122 inhibition in Huh7 cells. Huh7 miR-122 Renilla luciferase sensor, 48 h; neutral wells = 0, positive control = 100. activation (reporter increase), % at 12.5 µM. 0.3% of 340,000 active;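 active = mean replicate activation score at least 90 and every replicate individually at or above 90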;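 also: higher luciferase means less miR-122 activity so hits act as miR-122 inhibitors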
* marks the source's active call; other numbers are inactive results; . = no result shown; [ ] = another dose, or the depositor's remark. Sampled rows, rich in hits. Any-hit rate of the full collection: about 3.1%.

SMILES	HIV Env fusion	rRNA inh HTS	CFTR F508del cor	Cneo AK release	GSIS activator	miR-122 sensor
O=C1OC(c2ccccc2)Cc2cc(C(=O)N3CCN(c4ccc(F)cc4)CC3)ccc21 (centres undefined)	4.6	-29.4*	-0.4	3.6	-6.0	-2.2
C[C@@H]1CN([C@@H](C)CO)C(=O)c2cc(NC(=O)Cn3cnnn3)ccc2O[C@@H]1CN(C)C(=O)Nc1ccc2c(c1)OCO2	.	3.4	-1.3	0.9	7.2	0.6[16.7 µM]
CN(CC(=O)Nc1cccc(S(=O)(=O)N2CCCC2)c1)CC(=O)Nc1ccc(F)c(F)c1F	2.1	-23.5	19.4*	-1.5	-14.8	10.0
O=C(CCC(=O)c1ccc(F)cc1)Nc1cccc(S(=O)(=O)Nc2cccc(Cl)c2)c1	7.8	-40.7*	.	.	-63.9	.
COc1ccc(NC(=O)CN2CCC(C(N)=O)(N3CCCCC3)CC2)cc1	76.7*	.	.	-1.2	-5.5	.
C[C@@H]1CCCCO[C@H](CN(C)Cc2ccc(C(=O)O)cc2)[C@H](C)CN([C@@H](C)CO)C(=O)c2cc(NC(=O)Nc3ccc4c(c3)OCO4)ccc2O1	-14.4[16.7 µM]	-1.1	-1.2	-0.8	-7.8	3.1[16.7 µM]
Cc1ccc(-c2cc(C(=O)NCCCn3ccnc3)c3ccccc3n2)s1	15.9	.	.	-8.9	.	123.3*
Cc1c(-c2ccccc2)nc(N)c(C#N)c1-c1cccnc1	-10.4	9.5	4.0	.	35.7	.
CCCCCN1C=CC(=C2C(=O)c3ccccc3C2=O)C=C1	71.6*	12.0	-3.7	.	29.5	6.2
CCCN1C[C@@H](C)[C@@H](OC)CN(C)C(=O)c2ccc(NC(=O)CC)cc2OC[C@H]1C	.	3.8	0.5	.	6.2	16.4[16.7 µM]
CO[C@H]1CN(C)C(=O)c2cc(NS(=O)(=O)c3cccc(F)c3)ccc2OC[C@H](C)NC[C@H]1C	4.3[16.7 µM]	-1.4	3.4	-3.7	-14.4	.
O=C1c2cccc3c([N+](=O)[O-])ccc(c23)C(=O)N1Cc1cccnc1	-35.7	94.4	32.8*	.	6.7	.
CCOC(=O)Cn1c(=NC(=O)c2cccs2)sc2cc(C(=O)OC)ccc21	-68.2	.	.	.	89.6*	.
COc1ccc(Cl)cc1S(=O)(=O)N1CCN=C1C	34.4*	3.5	-0.4	-2.3	1.7	32.4
CS(=O)(=O)N1CCCC(C(=O)Nc2cccc(F)c2)C1 (centres undefined)	6.8	7.1	1.1	0.7	26.5	-0.6
COc1cc([N+](=O)[O-])ccc1NC(=S)NNC(=O)c1ccc2c(c1)OCO2	-4.2	-16.6*	0.8	0.9	-24.6	-4.0
O=C1CN(S(=O)(=O)c2ccc(Cl)cc2)c2ccccc2N1	-5.4	-22.0*	2.5	1.6	3.7	3.3
CCCOC(=O)c1cccc(NC(=O)COc2ccc([N+](=O)[O-])cc2)c1	24.4	-21.4*	4.3	.	.	.
CC1CCN(C(=O)c2ncn3c2C(=O)N[C@H](C)C3)CC1	71.9*	11.1	0.3	.	.	.
COc1ccc(CNC(=O)N(C)C[C@H]2OCc3ccccc3-c3c(n(C)c4ccccc34)C(=O)N([C@H](C)CO)C[C@@H]2C)cc1	67.6*[16.7 µM]	-0.3	-1.7	-1.1	5.0	.
COCCn1c(=S)[nH]c2cc(C(=O)N3CCc4ccccc43)ccc2c1=O	80.0*	.	.	.	.	-1.9
Cc1cccc(NC(=O)CSCC(=O)Nc2cc(Cl)ccc2N2CCOCC2)c1	71.8*	-19.3	-2.0	2.2	-12.2	7.8
C[C@@H]1CN([C@H](C)CO)C(=O)Cc2cc(NC(=O)Nc3ccc(C(F)(F)F)cc3)ccc2O[C@@H]1CN(C)C(=O)Nc1ccc(F)cc1	-40.2[16.7 µM]	-0.3	5.5	-0.4	0.0	8.9[16.7 µM]
C[C@H]1CN([C@@H](C)CO)C(=O)Cc2cc(NS(=O)(=O)c3cccs3)ccc2O[C@@H]1CN(C)C(=O)Nc1ccc(F)cc1	-7.9[16.7 µM]	3.1	-0.1	1.1	-4.5	13.6[16.7 µM]
COc1ccc(OC(F)(F)F)cc1CC1(C)C(=O)Nc2cccc(Cl)c21 (centres undefined)	83.2*	-9.2	2.2	-3.9	-14.7	2.1
SMILES	HIV Env fusion	rRNA inh HTS	CFTR F508del cor	Cneo AK release	GSIS activator	miR-122 sensor
C[C@H]1CN([C@@H](C)CO)C(=O)CCCn2cc(nn2)CO[C@H]1CN(C)Cc1ccc2c(c1)OCO2	-5.0[16.7 µM]	0.3	-3.3	.	-4.0	2.2[16.7 µM]
CC(C)C(=O)N1CCN(c2nc3ccc(Cl)cc3s2)CC1	-23.3	-34.8*	1.0	7.5	-25.0	-3.2
COc1ccc(-n2c(-c3ccc(Cl)cc3)c[n+]3c2CCCCC3)cc1	-7.4	-32.5*	3.7	2.8	-21.6	.
Cc1ccnc(Nc2nc(-c3sc(C)nc3C)cs2)c1	14.8	-34.5*	-2.5	-13.2	-10.6	-15.3
CN(C)C(=O)c1cccc(-c2ccc3c(c2)[C@@H]2[C@@H](CCN2C(=O)C2CCOCC2)[C@H](CO)N3)c1	.	-0.2	-1.7	9.9	-1.7	-5.9[16.7 µM]
O=C1N[C@H](Cc2ccccc2)COCc2cnnn2CC[C@H]1Cc1cccc(F)c1	.	0.5	.	.	14.1	.
Cc1noc(C)c1S(=O)(=O)N(C)C[C@H]1OCCCC[C@H](C)Oc2ccc(NS(=O)(=O)c3cccs3)cc2C(=O)N([C@@H](C)CO)C[C@@H]1C	-10.3[16.7 µM]	4.5	0.2	0.3	-9.5	1.2[16.7 µM]
O=c1cc(-c2cccc(Br)c2)nc(-c2ccccc2F)o1	6.6	.	.	.	46.4*	.
O=C(CC(F)(F)F)N1C[C@@H]2[C@H](c3ccccc31)[C@@H](CO)N2C(=O)C1CC1	.	3.7	-2.3	48.4	-2.8	21.4[16.7 µM]
COc1ccccc1OCC(=O)c1[nH]c(C)c(C(C)=O)c1C	73.9*	.	.	4.5	.	5.5
O=C(Nc1ccc(F)cc1)NC1CCN(Cc2nnnn2Cc2ccco2)CC1	61.0*	.	.	0.8	.	-7.4
C[C@@H]1CCCCO[C@@H](CN(C)Cc2ccc(C(F)(F)F)cc2)[C@H](C)CN([C@H](C)CO)C(=O)c2cc(NS(=O)(=O)c3ccc(Cl)cc3)ccc2O1	60.5*[16.7 µM]	2.8	-0.6	9.2	-19.9	-14.8[16.7 µM]
O=C(Nc1ccc2c(c1)OCO2)N[C@@H]1CC[C@H](CCNC(=O)C2CCCC2)O[C@H]1CO	-16.5[16.7 µM]	4.2	0.0	-3.9	8.5	-14.3[16.7 µM]
